# Entries after “also recorded” stand apart in the source; their conditions may differ. Where a name gives a salt, the structure may show the parent alone.
# Experiments:
# [1] = tested on: patients with castration-resistant prostate cancer (CRPC); experiment: Phase 2 trial: treatment-emergent adverse events; type: in vivo, human
# [2] = Plasma pharmacokinetics after first IPI-504 dose; type: in vivo, human; conditions: for Time of peak plasma concentration: relative to the 30-minute infusion
# [3] = tested on: castration-resistant prostate cancer (CRPC); experiment: Phase 2 trial: PSA response / antitumor outcome; type: in vivo, human
# Outline: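 Adults (>18 years) with progressive CRPC (two serial PSA rises or progressive radiographic metastases, serum testosterone < 50 […]). Group A was chemotherapy-naïve; Group B had radiographic metastases, progression on or intolerance to docetaxel, and ≤3 prior chemotherapy regimens. Test compound 400 mg/m2 given as a 30-min IV infusion on days 1, 4, 8 and 11 of 21-day cycles; later continuation allowed at 300 mg/m2.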
# [4] = twice-weekly; cited from earlier work
# [5] = tested on: cytochrome P450 3A4 (CYP3A4); conditions: in vitro; cited from earlier work
# [6] = 17-AAG: ref 5; IPI-504: ref 6; cited from earlier work
# [7] = tested on: androgen-dependent and androgen-independent prostate cancer xenografts; conditions: 3 (Solit et al); cited from earlier work
# [8] = tested on: castration-resistant prostate cancer (CRPC); conditions: cited from earlier work
# [9] = cited from earlier work
# [10] = Grade ≥ 3, N=19, IPI-504 400 mg/m^2 iv
# [11] = TEAE in > 25% of study population, N=19
# [12] = any grade, N=19, IPI-504 400 mg/m^2 iv
# [13] = of the 19 patients enrolled and treated
# [14] = plasma after first IPI-504 dose 400 mg/m^2 iv
compound,measurement,setting,value
"C=CCNc1c(O)cc2c(O)c1C[C@@H](C)C[C@H](OC)[C@H](O)[C@@H](C)/C=C(\C)[C@H](OC(N)=O)[C@@H](OC)/C=C\C=C(/C)C(=O)N2 [IPI-504, retaspimycin hydrochloride]",Grade 3 AST elevation in the patient who died of hepatic failure,"[1]; 1 day before hepatic failure, at study drug administration",339 U/L
same,AST elevation (Grade 4) in the second patient,"[1]; Cycle 1, Dose 2, from 32 U/L at baseline",863 U/L
same,ALT elevation (Grade 3) in the second patient,"[1]; Cycle 1, Dose 2, from a normal baseline level",659 U/L
same,AST elevation (Grade 3) in one patient,"[1]; Cycle 2, Dose 3, prompted study drug discontinuation, returned to normal 4 days later",397 U/L
same,"ALT Increased, patients with TEAE (Grade ≥ 3)",[1]; [10],1 (5) n (%)
same,"AST Increased, patients with TEAE (Grade ≥ 3)",[1]; [10],2 (11) n (%)
same,"Anemia, patients with TEAE (Grade ≥ 3)",[1]; [10],1 (5) n (%)
same,"Anorexia, patients with TEAE (Grade ≥ 3)",[1]; [10],1 (5) n (%)
same,"Anxiety, patients with TEAE (Grade ≥ 3)",[1]; [10],0 n (%)
same,"Arthralgia, patients with TEAE (Grade ≥ 3)",[1]; [10],0 n (%)
same,"Back Pain, patients with TEAE (Grade ≥ 3)",[1]; [10],1 (5) n (%)
same,"Constipation, patients with TEAE (Grade ≥ 3)",[1]; [10],0 n (%)
same,"Dehydration, patients with TEAE (Grade ≥ 3)",[1]; [10],3 (16) n (%)
same,"Diarrhea, patients with TEAE (Grade ≥ 3)",[1]; [10],1 (5) n (%)
same,"Fatigue, patients with TEAE (Grade ≥ 3)",[1]; [10],1 (5) n (%)
same,"Headache, patients with TEAE (Grade ≥ 3)",[1]; [10],0 n (%)
same,"Hypokalemia, patients with TEAE (Grade ≥ 3)",[1]; [10],0 n (%)
same,"Hyponatremia, patients with TEAE (Grade ≥ 3)",[1]; [10],2 (11) n (%)
same,"Infusion Site Pain, patients with TEAE (Grade ≥ 3)",[1]; [10],0 n (%)
same,"Musculoskeletal Pain, patients with TEAE (Grade ≥ 3)",[1]; [10],0 n (%)
same,"Myalgia, patients with TEAE (Grade ≥ 3)",[1]; [10],0 n (%)
same,"Nausea, patients with TEAE (Grade ≥ 3)",[1]; [10],1 (5) n (%)
same,"Pain in Extremity, patients with TEAE (Grade ≥ 3)",[1]; [10],0 n (%)
same,"Pneumonia, patients with TEAE (Grade ≥ 3)",[1]; [10],2 (11) n (%)
same,"Pyrexia, patients with TEAE (Grade ≥ 3)",[1]; [10],0 n (%)
same,"Vomiting, patients with TEAE (Grade ≥ 3)",[1]; [10],1 (5) n (%)
same,"Anorexia, share of study population",[1]; [11],26%
same,"Arthralgia, share of study population",[1]; [11],26%
same,"ALT Increased, patients with any TEAE",[1]; [12],2 (11) n (%)
same,"AST Increased, patients with any TEAE",[1]; [12],2 (11) n (%)
same,"Anemia, patients with any TEAE",[1]; [12],4 (21) n (%)
same,"Anorexia, patients with any TEAE",[1]; [12],5 (26) n (%)
same,"Anxiety, patients with any TEAE",[1]; [12],2 (11) n (%)
same,"Arthralgia, patients with any TEAE",[1]; [12],5 (26) n (%)
same,"Back Pain, patients with any TEAE",[1]; [12],2 (11) n (%)
same,"Constipation, patients with any TEAE",[1]; [12],4 (21) n (%)
same,"Dehydration, patients with any TEAE",[1]; [12],4 (21) n (%)
same,"Diarrhea, patients with any TEAE",[1]; [12],8 (42) n (%)
same,"Fatigue, patients with any TEAE",[1]; [12],6 (32) n (%)
same,"Headache, patients with any TEAE",[1]; [12],2 (11) n (%)
same,"Hypokalemia, patients with any TEAE",[1]; [12],2 (11) n (%)
same,"Hyponatremia, patients with any TEAE",[1]; [12],2 (11) n (%)
same,"Infusion Site Pain, patients with any TEAE",[1]; [12],4 (21) n (%)
same,"Musculoskeletal Pain, patients with any TEAE",[1]; [12],3 (16) n (%)
same,"Myalgia, patients with any TEAE",[1]; [12],3 (16) n (%)
same,"Pain in Extremity, patients with any TEAE",[1]; [12],4 (21) n (%)
same,"Pneumonia, patients with any TEAE",[1]; [12],2 (11) n (%)
same,"Pyrexia, patients with any TEAE",[1]; [12],3 (16) n (%)
same,"Vomiting, patients with any TEAE",[1]; [12],4 (21) n (%)
same,"Nausea, patients with any TEAE","[1]; any grade, N=19, IPI-504 400 mg/m^2 iv days 1, 4, 8, 11 of 21-day cycle",9 (47) n (%)
same,"Patients reported with treatment-emergent AEs (TEAEs), number",[1]; [13],18 patients
same,"Patients whose TEAEs resulted in death, percent",[1]; [13],11%
same,"Patients with CTCAE Grade 3 or higher TEAEs, number",[1]; [13],11 patients
same,"Patients with CTCAE Grade 3 or higher TEAEs, percent",[1]; [13],58%
same,AUC,"[2]; human, in vivo, 400 mg/m^2",26.4 µg·h/mL
same,AUC(0-inf),"[2]; human, in vivo, iv, 400 mg/m2",11.7 µg·h/mL
same,Time of peak plasma concentration,[2],at the end of the infusion
same,Patients achieving ≥ 50% post-treatment decline in PSA (PSA response),"[3]; Groups A and B, N=19",No PSA responses; also recorded: No patients
same,PSA decline from baseline in one patient,[3]; one Group A (chemotherapy-naïve) patient,48%
same,Time on treatment of the patient with PSA decline,[3]; one Group A patient,9 cycles
same,Time on study until discontinuation due to disease progression,"[3]; one Group A patient, after the interim analysis",approximately 2 years
same,Overall antitumor activity,"[3]; single agent, 400 mg/m^2",minimal effect on PSA or tumor burden; also recorded: negligible antitumor activity
same,Maximum tolerated dose as a single agent,[4],≥ 400 mg/m^2
same,Involvement of CYP3A4 in metabolism,[5],involved in the metabolism
same,Solubility,[6],water-soluble
CO[C@H]1/C=C/C=C(\C)C(=O)NC2=CC(=O)C(N)=C(C[C@@H](C)C[C@H](OC)[C@H](O)[C@@H](C)/C=C(\C)[C@@H]1OC(N)=O)C2=O [17-AG],mean T1/2,[2]; [14],5.2 h
same,Time of peak plasma concentration,[2],ranging from the end of the infusion to 1.5 hours post-infusion
same,Share of the total measured exposure,"[2]; sum of IPI-504, 17-AAG and 17-AG without adjustment for molecular weight",approximately 68%
"C=CCNC1=C2C[C@@H](C)C[C@H](OC)[C@H](O)[C@@H](C)/C=C(\C)[C@H](OC(N)=O)[C@@H](OC)/C=C\C=C(/C)C(=O)NC(=CC1=O)C2=O [17-AAG, 17-allylamine-17-demethoxygeldanamycin, reference compound]",Mean AUC0-∞,[2]; [14],"9,847 ng*hr/mL"
same,mean T1/2,[2]; [14],1.4 h
same,Time of peak plasma concentration,[2],at the end of the infusion
same,Growth of prostate cancer xenografts,[7],dose-dependent growth inhibition
same,Antitumor activity in clinical trials in patients with CRPC,[8],negligible antitumor activity
same,Hepatotoxicity in phase I trials,[9],dose limiting toxicity

# Reference: PMC3166448 (Urology, 2011)
